Assay outcomes as filed in PubChem BioAssay.
Only some compounds are listed: those with a hit (about 4.3% of all), similar ones and a draw of the others.
NF-kB expr up – activators of NF-kB expression in neurons, primary screen, cell-based, HTS; human neuronal cells, NF-kB reporter expression; hits give high values; fold change at 12.5 µM; 1.6% of 190,000 active; AID 1239, 2008; in the data active means fold change above about 3.3
FLuc act counter – FLuc activators, initial screening, artefact control for FLuc-dependent activation tests, biochemical, ATPlite luminescence; 200,000 tested, under 10 active; AID 1027, 2008; Luciferin 4-monooxygenase (Photinus pyralis), P08659; ATPlite luciferase biochemical, 10 min; 0 = ATP-free wells, 1 = DMSO control; activation factor at 10 µM;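 active means luciferase activation factor, scaled between plate controls, of at least 2 with compound at 10 µM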
Target sequence (P08659 whole entry, looked up): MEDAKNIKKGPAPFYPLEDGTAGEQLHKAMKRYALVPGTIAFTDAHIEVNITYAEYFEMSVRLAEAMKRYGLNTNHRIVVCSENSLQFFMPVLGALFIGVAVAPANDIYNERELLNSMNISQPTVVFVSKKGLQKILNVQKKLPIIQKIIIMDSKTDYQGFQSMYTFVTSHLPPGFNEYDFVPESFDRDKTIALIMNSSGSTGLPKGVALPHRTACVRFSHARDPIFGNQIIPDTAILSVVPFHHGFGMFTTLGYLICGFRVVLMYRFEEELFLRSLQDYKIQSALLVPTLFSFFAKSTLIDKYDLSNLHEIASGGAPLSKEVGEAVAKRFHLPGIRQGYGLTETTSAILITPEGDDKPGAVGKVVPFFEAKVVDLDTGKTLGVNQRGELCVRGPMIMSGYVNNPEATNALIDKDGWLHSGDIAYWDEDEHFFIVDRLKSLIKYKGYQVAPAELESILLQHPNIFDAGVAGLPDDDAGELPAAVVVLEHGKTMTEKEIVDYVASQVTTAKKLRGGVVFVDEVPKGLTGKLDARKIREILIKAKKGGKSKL
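Material: Luciferase/luciferin reagent mix; Doses: test compounds dosed from 2 mM stocks in 100% DMSO; Schedule: 10 min incubation after luciferase reagent addition, room temperature; Measured by: luminescence from luciferase reaction; Read-out: luminescence gain marking luciferase activators.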
FLuc inh counter – firefly luciferase enzyme inhibitors, primary screen, artefact control for luciferase-based inhibitor screens, biochemical, luminescence, ATPLite; 10 min; inhibition, % at 10 µM; 1.5% of 200,000 active;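 active means inhibition above about 50% when tested at 10 µM, limit read from the data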
APP 5'UTR act – activators of APP 5'UTR luciferase reporter, primary screen, SH-SY5Y cells | SH-SY5Y APP 5'UTR luciferase reporter, luminescence; zero percent = DMSO vehicle wells | activation, % at 2 µM | 1% of 190,000 active;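 active means activation above a set limit, based on mean plus 3 SD of controls, cut at about 140% in these data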
STAT1 activator – STAT1 signaling activators, primary screen, cell-based, HTS, luciferase reporter | activation (% of control), % at 5.5 µM | NIH 3T3 STAT1-luciferase reporter, IFN-gamma, luminescence; 100% = IFN-gamma alone, no compound | 2.6% of 200,000 active;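 active means activation above the screen-wide mean activation plus 3 SD, cut at about 130% in these data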
Large screens that a line does not name were inactive.

c1ccc(CCNc2nc3ccccc3s2)cc1	none
Cc1nc(-c2coc3cc(OCC(=O)O)ccc3c2=O)cs1	FLuc inh counter 77.6
Cc1cccc(-n2ncc3c(NC(C)C)ncnc32)c1	NF-kB expr up 5, FLuc inh counter 63, APP 5'UTR act 158, STAT1 activator 150
CC(=O)c1cccc(NC(=O)CCOc2ccccc2)c1	none
O=C(Nc1ccc(F)c(F)c1)c1cnc(-c2ccccc2)nc1-c1ccccc1	none
CCc1nnc(NC(=O)c2cccc(NC(=O)C(C)C)c2)s1	none
O=C1COc2ccc(S(=O)(=O)Nc3ccc4c(c3)OCO4)cc2N1	none
C=CCNC(=S)N/N=C(\C)c1ccccn1	STAT1 activator 135.7
O=C(Nc1ccn(Cc2ccccc2)n1)c1ccc2c(c1)OCO2	FLuc inh counter 58
O=C(Nc1cnc2sccn2c1=O)c1ccccc1Cl	STAT1 activator 140
C#CCSc1nnc(-c2ccc(OC)cc2)o1	STAT1 activator 134
CN(C)c1ccc(/C=C2\CCC/C(=C\c3ccccc3)C2=O)cc1	none
O=[N+]([O-])c1ccccc1NC(=S)N/N=C/c1ccc(O)c(O)c1	APP 5'UTR act 150, STAT1 activator 148 (no result: NF-kB expr up)
CSCc1ccc(C(=O)NCc2ccc(C)cc2)cc1	none
O=C(Nc1nc2c(s1)CCCC2)c1cccnc1	NF-kB expr up 4.05, STAT1 activator 139.0
CS(=O)(=O)c1ccccc1COC(=O)Nc1ccc(Cl)cc1	none
Cc1ccc(-n2c(C)cc(C(=O)COC(=O)c3c(C)noc3C)c2C)cc1	NF-kB expr up 3.5, STAT1 activator 129
COc1ccc2c(=O)c(-c3nc(C)cs3)coc2c1	NF-kB expr up 5.89, FLuc inh counter 77.6
Cc1ccc(CSc2nnc(-c3ccco3)o2)cc1	NF-kB expr up 3.9
O=C(COc1ccc2ccccc2c1)Nc1nc2ccccc2[nH]1	none
N/C(=N\OC(=O)/C=C/c1ccccc1)c1ccncc1	none
CCC(Oc1ccccc1)C(=O)O/N=C(\N)c1ccc(OC)c(OC)c1 (stereo unspecified)	none
CN(C)c1ccc(/C=c2\sc3n(c2=O)CCCN=3)cc1	NF-kB expr up 5.7, FLuc inh counter 84, APP 5'UTR act 142, STAT1 activator 150
CCc1ccc(-c2ccc(SCC(=O)NCC3CCCO3)nn2)cc1 (stereo unspecified)	FLuc inh counter 80
Cc1cc(Cl)ccc1NC(=S)Nc1ccccn1	STAT1 activator 129.9
COc1cccc(C2=NOC(C(=O)Nc3cccnc3Cl)C2)c1 (stereo unspecified)	none
Cc1ccccc1N=CC1=C(O)c2ccccc2C1=O	FLuc inh counter 96, APP 5'UTR act 140
Cc1ccccc1-c1noc(-c2ccc(Cl)cc2)n1	NF-kB expr up 3.4
O=C(Cc1cccs1)Nc1nc2c(s1)CCCC2	NF-kB expr up 6.07, STAT1 activator 131.1
CCCCn1c(O)c(/C=C/C=C/C=Nc2ccccc2)sc1=S	none
Cc1cc(C)cc(C(=O)Nc2ccc(N3CCCC3)cc2)c1	APP 5'UTR act 146, STAT1 activator 151
Cc1cc(C)cc(NC(=O)c2cc(=O)c3ccccc3o2)c1	none
Cc1ccc(N2C(=O)C(NC(=O)c3ccccc3)(C(F)(F)F)C3=C2CC(C)(C)CC3=O)cc1 (stereo unspecified)	NF-kB expr up 14
C=CCN(CC=C)C(=O)c1ccc(OC2CCN(Cc3ccccn3)CC2)cc1	none
S=c1[nH]c(-c2ccccc2)cn1/N=C/c1ccccc1Br	none
c1ccc2oc(-c3csc(NCC4CCCO4)n3)cc2c1 (stereo unspecified)	NF-kB expr up 9.07, APP 5'UTR act 168.8, STAT1 activator 147.7
O=C(O)c1ccccc1NN=C1CCCCC1	NF-kB expr up 3.4, STAT1 activator 138
COc1ccc(CNC(=O)c2noc3c2CCCCC3)cc1	none
N/C(=N\OC(=O)c1ccc(Cl)c(Cl)c1)c1cccnc1	NF-kB expr up 3.97
CCc1cc2cc(C(=O)Nc3ccccc3F)sc2s1	APP 5'UTR act 162.8, STAT1 activator 146.0
Cc1cccc(NC(=O)c2cnc3sccn3c2=O)n1	none (no result: NF-kB expr up, FLuc act counter, FLuc inh counter)
O=C(Cc1csc(-c2ccccc2)n1)NCc1cccs1	none
